High-throughput results (PubChem BioAssay)
Rows were chosen to be rich in hits. Some 3.1% of all compounds tested hit in one or more screens of this group.
GalR3 antag: GalR3 antagonists in HEK293 cells, primary screen, cell-based, fluorescence readout; Galanin receptor type 3 (Homo sapiens), O60755; HEK293 GalR3-CNG cAMP membrane potential fluorescence; galR3 body fused to GalR1 C-terminus; inhibition, % at 3 µM; 0.44% of 360,000 active; AID 651719, 2012;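 active = inhibition above the screen-wide average plus 3 SD, cut at about 13% in these data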;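 also: forskolin and galanin both at EC90 stimulate the cells; cAMP rise reported by CNG channel membrane potential dye signal; 0% = forskolin plus galanin with DMSO and 100% = forskolin alone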
OX1R antag-1: antagonists of human orexin 1 receptor (OX1R) | Orexin/Hypocretin receptor type 1 (Homo sapiens), O43613 | OX1R-expressing cells, FRET antagonist read-out | inhibition, % at 6.6 µM | 1.8% of 330,000 active | AID 485270, 2010; in the data active = inhibition mostly above about 38%, no sharp cut-off; inactive = mostly below about 40%;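 also: 0% = agonist challenge alone and 100% = reference antagonist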
Target sequence (O43613 whole entry, looked up): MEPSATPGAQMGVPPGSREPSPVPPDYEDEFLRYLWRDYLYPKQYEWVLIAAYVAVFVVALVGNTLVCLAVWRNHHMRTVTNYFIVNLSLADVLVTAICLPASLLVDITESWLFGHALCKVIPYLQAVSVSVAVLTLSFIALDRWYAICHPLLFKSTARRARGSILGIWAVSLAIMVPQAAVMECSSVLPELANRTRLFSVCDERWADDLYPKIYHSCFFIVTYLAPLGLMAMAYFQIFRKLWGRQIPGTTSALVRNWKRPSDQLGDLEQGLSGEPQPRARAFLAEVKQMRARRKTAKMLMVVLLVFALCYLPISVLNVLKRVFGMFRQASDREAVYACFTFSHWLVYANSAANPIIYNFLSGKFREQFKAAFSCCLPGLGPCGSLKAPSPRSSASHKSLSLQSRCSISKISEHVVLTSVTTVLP
GPR7 antagonist: GPR7 receptor antagonists, primary screen, cell-based, fluorescence, single concentration; AID 1861, 2009; 1.1% of 290,000 active; inhibition, % at 4.4 µM; GPR7-expressing cells, fluorescence antagonist assay; in the data active = inhibition above about 16%, passing the limit was not always enough;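 also: cells stimulated with the agonist NPW; 0% = agonist with vehicle and 100% = vehicle without agonist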
CHO parental Ca: ATP-evoked calcium signal inhibitors, parental CHO, primary screen, counter-screen for OX1R antagonist project, cell-based, fluorescence, Fluo-8 calcium dye. inhibition, % at 5.6 µM. 0.63% of 330,000 active. AID 463079, 2010. parental CHO-K1, ATP-induced calcium, Fluo-8 fluorescence;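 active = inhibition above that plate's mean sample inhibition plus 3 SD, cut at about 26% in these data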;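 also: 0% = ATP-challenged DMSO wells and 100% = DMSO wells without ATP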
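Material – parental CHO cells · Reagent – ATP stimulus · Compound – single nominal dose of 5.6 µM per compound · Detection – Fluo-8 fluorescence · Read-out basis – percent inhibition of calcium signal · Controls – ATP-challenged DMSO wells low, unchallenged DMSO wells high · Repeats – no replicates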
OX1R antag-2: OX1R (HCRTR1) antagonists, primary screen, fluorescence, CHO/OX1R cells, Fluo-8 calcium, orexin A. Fluo-8 calcium fluorescence. Orexin/Hypocretin receptor type 1 (Homo sapiens), O43613. 0.43% of 330,000 active. inhibition, % at 5 µM;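 active = inhibition above its plate's threshold, mean inhibition of all tested compounds on the plate plus 3 SD, cut at about 37% in these data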;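 also: 0% = orexin A challenge wells and 100% = SB-334867-A antagonist wells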
* hit, by the source's call.

Results for CC(NCCC1(C(C)C)CCOC(C)(C)C1)c1cccs1 (centres undefined) ?
GalR3 antag: -2.1; OX1R antag-1: 7.2; GPR7 antagonist: -2.9; CHO parental Ca: -20.9; OX1R antag-2: -32.9

Results for CCCN(CC(=O)Nc1ccccc1OC)C(=O)c1ccc(S(=O)(=O)Nc2ccccc2)cc1 ?
GalR3 antag: -3.7; OX1R antag-1: 70.3*; CHO parental Ca: 0.9; OX1R antag-2: 15.9

How did Cc1ccc(NC(=O)CSc2ccc(C(N)=O)cc2[N+](=O)[O-])cc1C do in these assays?
GalR3 antag: -4.4; OX1R antag-1: 10.6; GPR7 antagonist: -8.2; CHO parental Ca: 32.7*; OX1R antag-2: -29.2

Results for CCCC(=O)Nc1nc(-c2ccc3c(c2)OCCO3)cs1 ?
GalR3 antag: -2.3; OX1R antag-1: 22.6; GPR7 antagonist: -13.4; CHO parental Ca: -13.6; OX1R antag-2: -18.1

Results for O=C(O)c1ccc(NS(=O)(=O)c2cccc(C(=O)Nc3ccccc3[N+](=O)[O-])c2)cc1 ?
GalR3 antag: -3.5; GPR7 antagonist: -0.6

How did CCCC(=O)OC[C@H]1CN([C@H](C)c2ccccc2)S(=O)(=O)c2c(F)cccc2O1 do in these assays?
GalR3 antag: -6.2

How did COc1ccc(N2C(=O)c3n[nH]c(C(C)C)c3C2c2ccc(C)cc2)cc1 (centres undefined) do in these assays?
GalR3 antag: -8.6

What do the screens show for `O=C(NN1CCOCC1)c1cnn2c(C(F)F)cc(-c3ccccc3)nc12`?
GalR3 antag: -7.0; OX1R antag-1: 39.6*; GPR7 antagonist: -3.8; CHO parental Ca: -18.1; OX1R antag-2: -14.7

What do the screens show for `Cc1nc2ccc(NC(=O)c3ccc(S(=O)(=O)N(C)C)cc3)cc2s1`?
GalR3 antag: -2.1; OX1R antag-1: 4.3; GPR7 antagonist: -16.6; CHO parental Ca: -4.5; OX1R antag-2: -15.2

Results for CC(=O)Nc1ccc(NC(=O)c2ccc(CN3CCc4ccccc4C3)cc2)cc1 ?
GalR3 antag: -9.8; OX1R antag-1: 4.2; GPR7 antagonist: -9.8; CHO parental Ca: -4.0; OX1R antag-2: -9.2

How did COc1ccc2[nH]c3c(NCCC4=CCCCC4)ncnc3c2c1 do in these assays?
GalR3 antag: -6.9; GPR7 antagonist: 23.3*

How did Nc1nc2c(ncn2[C@@H]2O[C@H](C(=O)N[C@@H](Cc3ccccc3)C(=O)NCC3CCCCC3)[C@@H](O)[C@H]2O)c(=O)[nH]1 do in these assays?
GalR3 antag: -2.0

How did O=C1c2ccccc2C(=O)c2c(O)c(O)cc(O)c21 do in these assays?
OX1R antag-1: 28.1*; CHO parental Ca: -1.8; OX1R antag-2: 0.2

What do the screens show for `O=c1oc2c3c4c(cc2c2c1CCC2)OCCN4CCC3`?
GalR3 antag: -3.9; OX1R antag-1: 58.7*; GPR7 antagonist: -7.3; CHO parental Ca: -13.5; OX1R antag-2: -5.8

How did CC(C)(Oc1ccc(Cl)cc1)C(=O)Nc1ccncc1 do in these assays?
GalR3 antag: -5.0; OX1R antag-1: 38.0; GPR7 antagonist: 8.7; CHO parental Ca: 36.7*; OX1R antag-2: 19.2

How did O=C1NC(=O)C2(CCCc3ccc(N(CCO)CCO)cc32)N1 (centres undefined) do in these assays?
GalR3 antag: -2.2

What do the screens show for `Cc1[nH]nc2c1C(c1ccc(F)cc1)N(Cc1ccccc1)C2=O` (centres undefined)?
GalR3 antag: -6.4

What do the screens show for `CCSc1nnc(-c2ccccc2N=Cc2c(C)[nH]n(-c3ccccc3)c2=O)c(=O)[nH]1`?
GalR3 antag: -2.6; OX1R antag-1: 44.1; GPR7 antagonist: -3.6; CHO parental Ca: -4.9; OX1R antag-2: -1.8

Results for COc1ccc(NC(=O)c2cc3c(=O)n(C)c4ccccc4c3n2C)cc1OC ?
OX1R antag-1: 43.1*; GPR7 antagonist: -8.2; CHO parental Ca: -11.5; OX1R antag-2: -20.8

What do the screens show for `Cc1ccc(NC(=S)NNC(=O)c2cccc([N+](=O)[O-])c2)cc1Cl`?
GalR3 antag: -3.2; OX1R antag-1: 40.0*; GPR7 antagonist: -9.6; CHO parental Ca: -14.6; OX1R antag-2: -14.9

Results for CCC(=O)c1ccc(OCC(=O)OCC(=O)N(CCC#N)c2ccc3c(c2)OCCO3)cc1 ?
GalR3 antag: 0.2; OX1R antag-1: 2.2; CHO parental Ca: 44.3*; OX1R antag-2: 26.1

How did CC(=O)Oc1ccc2oc(/C=C/N(C)C)c([N+](=O)[O-])c2c1 do in these assays?
GalR3 antag: -5.2; OX1R antag-1: 50.3*; GPR7 antagonist: 5.9; CHO parental Ca: -2.9; OX1R antag-2: 3.7

How did CCN(CC(=O)NCc1cccs1)C(=O)c1ccc(N(C)S(=O)(=O)c2ccc(C)cc2)cc1 do in these assays?
GalR3 antag: -4.7

Results for Cc1[nH]c2ccccc2c1CC(=O)Nc1ccc(Nc2cccnc2)c(-c2ccc(C(C)(C)C)cc2)c1 ?
GalR3 antag: -5.9

What do the screens show for `CCOC(=O)c1ccccc1NC(=O)c1cc(S(=O)(=O)N2CCOCC2)ccc1F`?
GalR3 antag: 13.3*; OX1R antag-1: 33.9; GPR7 antagonist: 2.6; CHO parental Ca: -38.4; OX1R antag-2: -26.5

How did C[C@@H]1CN([C@H](C)CO)S(=O)(=O)c2ccc(C#Cc3ccccc3F)cc2O[C@@H]1CN(C)C(=O)Cc1ccccc1 do in these assays?
GalR3 antag: -7.5

How did O=C(CN1CCOCC1)NNc1c2ccccc2nc2ccccc12 do in these assays?
GalR3 antag: -3.4; OX1R antag-1: 11.1; GPR7 antagonist: 9.0; CHO parental Ca: 1.2; OX1R antag-2: -24.4

What do the screens show for `N=c1oc2cc(O)ccc2cc1C(=O)Nc1ccccn1`?
OX1R antag-1: 83.8*; GPR7 antagonist: -3.8; CHO parental Ca: 3.4; OX1R antag-2: 5.4

What do the screens show for `CNS(=O)(=O)c1cc(Nc2ncnc3sccc23)ccc1C`?
GalR3 antag: -11.0; OX1R antag-1: 62.7*; GPR7 antagonist: 8.8; CHO parental Ca: 3.9; OX1R antag-2: 18.7

What do the screens show for `COc1ccc(CCNc2ccc([N+](=O)[O-])cn2)cc1`?
GalR3 antag: -10.7; GPR7 antagonist: 7.3

What do the screens show for `Cn1cnnc1SCC(=O)Nc1ncc([N+](=O)[O-])s1`?
GalR3 antag: 3.8; OX1R antag-1: 35.4*; CHO parental Ca: 6.4; OX1R antag-2: -5.3

How did Cc1ccc(CNC(=O)C(NS(=O)(=O)c2cccc3nsnc23)C(C)C)cc1 (centres undefined) do in these assays?
GalR3 antag: -7.4; OX1R antag-1: 38.2; GPR7 antagonist: -16.7; CHO parental Ca: -11.8; OX1R antag-2: -18.2

Results for CCn1c2ccc(Cl)cc2c2nc3ccccc3nc21 ?
GalR3 antag: -3.4; OX1R antag-1: 68.6*; GPR7 antagonist: 0.8; CHO parental Ca: -16.4; OX1R antag-2: 7.2
